From publication PMC3715850 (Nature Communications, 2013)
Read-outs that look alike come from different tables or passages of the source.

Columns and labels:
Format in all cases: binding
E710A = E710A (Escherichia coli, UniProt P00582, C907S/D424A/E710A/K550C/L744C); conditions: for occupancy of the closed conformation: 1 mM dNTP
How it was run: (§1)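 Doubly labelled Klenow fragment (<100 pM) with DNA, titrated with nucleotide in 40 mM HEPES-NaOH pH 7.3, 10 mM MgCl2, 1 mM DTT, 100 μg ml−1 BSA, 5% glycerol, 1 mM mercaptoethylamine. Read by confocal alternating-laser excitation (532/638 nm) at ~22 °C. Stoichiometry-filtered E* histograms fitted as double Gaussians (σ≤0.07). Low-FRET peak shift and high-FRET fraction globally fitted for K0, K1, K2; Kd1=1/K1, Kd2=1/(K1K2).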

Y766A = Y766A (Escherichia coli, UniProt P00582, C907S/D424A/K550C/L744C/Y766A); conditions: template G (DNA2); listed as G-dCTP
How it was run: as §1

wt KF [1] = biological target: T1, wt KF (Escherichia coli, UniProt P00582, C907S/D424A/K550C/L744C); assay: Single-molecule FRET nucleotide titration in the absence of DNA; conditions: no DNA
How it was run: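 Polymerase without DNA: doubly labelled protein (<100 pM) titrated with nucleotide in HEPES-NaOH pH 7.3 buffer with 10 mM MgCl2, at ~22 °C by confocal alternating-laser excitation smFRET. O and C denote unliganded-protein states. Double-Gaussian fits of stoichiometry-filtered E* histograms; low-FRET peak shift and high-FRET fraction fitted globally for K0, K1, K2, with Kd1=1/K1.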

wt KF [2] = biological target: T1, wt KF; assay: Interconversion rates of ternary complexes by PDA and FRET-width analysis; conditions: template A, listed as A-dGTP
wt KF [3] = biological target: T1, wt KF; conditions: for free energy of closed complex relative to partially closed state, ΔrG(IN/CN) / free energy of partially closed state relative to open binary complex, ΔrG(O/IN): template A; for free energy of partially closed state relative to open binary complex, ΔrG(O/IN): nucleotide concentrations in E. coli (dTTP 120 μM, dGTP 60 μM)
How it was run: as §1

Y766F = Y766F (Escherichia coli, UniProt P00582, C907S/D424A/K550C/L744C/Y766F); conditions: template A (DNA1); listed as A-dTTP
How it was run: as §1

[4] = ternary complex, saturating nucleotide, PDA

SMILES: Nc1ncnc2c1ncn2[C@H]1C[C@H](O)[C@@H](COP(=O)(O)OP(=O)(O)OP(=O)(O)O)O1 [dATP]
- occupancy of the closed conformation (E710A; template T (DNA3)): 58%
- K2 (equilibrium IN to closed CN) (E710A; template T (DNA3), listed as T-dATP): ~ 2

SMILES: Nc1ccn([C@H]2C[C@H](O)[C@@H](COP(=O)(O)OP(=O)(O)OP(=O)(O)O)O2)c(=O)n1 [dCTP]
- K2 (equilibrium IN to closed CN) (Y766A): 8.9
- occupancy of the closed conformation (E710A; template G (DNA2)): 61%
- K2 (equilibrium IN to closed CN) (E710A; template G (DNA2), listed as G-dCTP): ~ 2

SMILES: Nc1nc2c(ncn2[C@H]2C[C@H](O)[C@@H](COP(=O)(O)OP(=O)(O)OP(=O)(O)O)O2)c(=O)[nH]1 [dGTP]
- K2 (equilibrium IN to closed CN) (wt KF [1]): < 0.2
- rate of the O-to-IN transition (wt KF [2]; at 60 μM dGTP (E. coli concentration), K1·kIN→O·[N]): 390 s⁻¹
- kCN→IN (closed to partially closed) (wt KF [2]; [4]): 45 s⁻¹
- kIN→CN (partially closed to closed) (wt KF [2]; [4]): 3 s⁻¹
- free energy of closed complex relative to partially closed state, ΔrG(IN/CN) (wt KF [3]): +6 kJ mol^−1
- free energy of partially closed state relative to open binary complex, ΔrG(O/IN) (wt KF [3]): -0.17 kcal/mol

SMILES: Cc1cn([C@H]2C[C@H](O)[C@@H](COP(=O)(O)OP(=O)(O)OP(=O)(O)O)O2)c(=O)[nH]c1=O [dTTP]
- K2 (equilibrium IN to closed CN) (Y766F): 9.6
- free energy of closed complex relative to partially closed state, ΔrG(IN/CN) (wt KF [3]): -0.96 kcal/mol
- molecules in closed conformation (occupancy) (wt KF [3]; template A (DNA1), 1 mM nucleotide): ~ 85%
- K2 (equilibrium IN to closed CN) (wt KF [3]; template A (DNA1), listed as A-dTTP): 6.1
- free energy of partially closed state relative to open binary complex, ΔrG(O/IN) (wt KF [3]): -1.9 kcal/mol

SMILES: Nc1nc2c(ncn2[C@@H]2O[C@H](COP(=O)(O)OP(=O)(O)OP(=O)(O)O)[C@@H](O)[C@H]2O)c(=O)[nH]1 [rGTP]
- K2 (equilibrium IN to closed CN) (wt KF [3]; template A (DNA1), listed as A-rGTP): < 0.2
